Calls of active or inactive are those of the source. The calls are words filed in the database; no cut-off is given here.
Columns and labels:
[1] = system: Rattus norvegicus; assay: Inhibition of LPS-induced TNF production in rat pretreated at 20 mg/kg, po after […] by ELISA; format: functional
[2] = system: Rattus norvegicus; assay: Inhibition of LPS-induced TNF production in rat pretreated at 5 mg/kg, po after […] by ELISA; format: functional
[3] = system: Mus musculus; assay: Decrease of arthritis incidence in collagen-induced DBA/1 mouse at 15 mg/kg, po bid; format: functional, organism-based; design: dose 15 mg/kg
Outline: (§1)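 Male DBA/1 mice; arthritis induced by subcutaneous type II chick collagen in Freund's adjuvant on days 1 and 21. Test agent given by oral gavage twice daily in Methocel/Tween, days 21-56. Weekly ip anti-TNF antibody served as comparator. Animals scored for signs of arthritis, with incidence compared with vehicle by logistic regression (p < 0.05); 8-10 mice per group.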

[4] = system: Mus musculus; assay: Decrease of arthritis incidence in collagen-induced DBA/1 mouse at 30 mg/kg, po bid; format: functional, organism-based; design: dose 30 mg/kg; outline: as §1
[5] = target: MAP kinase p38 (Homo sapiens, UniProt O15264+Q15759+Q16539+P53778); assay: Inhibition of p38 MAPK activity assessed as EGFR phosphorylation; format: protein assay

Row | Compound | inhibition in vivo at 20 mg/kg [1] [%] | inhibition in vivo at 5 mg/kg [2] [%] | other results
1 | CC1CN(c2[nH]nc(-c3ccc(Cl)cc3)c2-c2ccncc2)CC(C)N1 (stereo not drawn) | 96 | 93 | –
2 | CC1CC(C)CN(c2[nH]nc(-c3ccc(Cl)cc3)c2-c2ccncc2)C1 (stereo not drawn) | 53 | – | –
3 | Clc1ccc(-c2n[nH]c(N3CCC4CCCCC4C3)c2-c2ccncc2)cc1 (stereo not drawn) | 11 | – | –
4 | CC1CCN(c2[nH]nc(-c3ccc(Cl)cc3)c2-c2ccncc2)CC1 | 16 | – | –
5 | OC1CCCN(c2[nH]nc(-c3ccc(Cl)cc3)c2-c2ccncc2)C1 (stereo not drawn) | 75 | – | –
6 | Clc1ccc(-c2n[nH]c(N3CCN4CCC[C@H]4C3)c2-c2ccncc2)cc1 | 89 | – | –
7 | Clc1ccc(-c2n[nH]c(N3CCCC4CCCCC43)c2-c2ccncc2)cc1 (stereo not drawn) | 33 | – | –
8 | Clc1ccc(-c2n[nH]c(N3CCc4ccccc4C3)c2-c2ccncc2)cc1 | 12 | – | –
9 | CN1CCN(c2[nH]nc(-c3ccc(Cl)cc3)c2-c2ccncc2)CC1 | 95 | 98 | Activity [3]: Active; Activity [4]: Active
10 | CC1CN(c2[nH]nc(-c3ccc(Cl)cc3)c2-c2ccncc2)CCN1 (stereo not drawn) | 95 | 84 | IC50 [5]: 0.016 µM
11 | OC1CCN(c2[nH]nc(-c3ccc(Cl)cc3)c2-c2ccncc2)CC1 | 91 | 52 | –

From ChEMBL document CHEMBL1138242, “Synthesis, crystal structure, and activity of pyrazole-based inhibitors of p38 kinase” (J Med Chem, 2007)
